Assay results collected from several papers.
Compare with care: the assays were run in different laboratories.
MAPKAPK2: MAP kinase-activated protein kinase 2 (MAPKAPK2, Homo sapiens, UniProt P49137)
ADAM17: Disintegrin and metalloproteinase domain-containing protein 17 (ADAM17, Homo sapiens, UniProt P78536)

`C#Cc1n[nH]c2c(-c3cn([C@@H](C)c4ccccn4)c(=O)[nH]c3=O)cc(F)cc12` gave an inhibition of 11.8% (MAPKAPK2; enzyme activity, inhibitor; 0.1 µM).
For `Cn1cc(-c2cc(F)cc(N3CCn4c(cc5c4CCCC5)C3=O)c2CO)cc(Nc2ccc(N3CCN(C4COC4)CC3)cn2)c1=O`, the inhibition was -7% (Phosphatidylinositol 4,5-bisphosphate 3-kinase catalytic subunit alpha isoform (PIK3CA, Homo sapiens, UniProt P42336); enzyme activity, inhibitor; 0.1 µM).
For `COCc1c(-c2cc3cc(C)cc(OC)c3s2)c2c(N)ncnn2c1CN1CCNC(=O)C1`, the inhibition was 18% (Motilin receptor (MLNR, Homo sapiens, UniProt O43193); ligand displacement, radioligand; 10 µM).
With `COc1cc(Nc2ncc(F)c(Nc3ccc4c(n3)NC(=O)C(C)(C)O4)n2)cc(OC)c1OC` the inhibition was 0% (Serine/threonine-protein kinase 32B (STK32B, Homo sapiens, UniProt Q9NY57); binding, competition with immobilised ligand; 10 µM).
With `CC(C)C[C@H](NC(=O)[C@H](Cc1ccccc1)NC(=O)c1cnccn1)B(O)O` the inhibition was 61.8% (Cathepsin G (CTSG, Homo sapiens, UniProt P08311); enzyme activity, inhibitor; 33 µM).
`N=C(N)c1ccc2cc(OC(=O)c3ccc(N=C(N)N)cc3)ccc2c1` has an inhibition of 5% (ADAM17; enzyme activity, inhibitor; 10 µM).
`COc1cc2c(cc1OC)-c1c(oc3cc4c(cc3c1=O)CCO4)CO2` gave an inhibition of 14.3% (Glycogen synthase kinase-3 beta (GSK3B, Homo sapiens, UniProt P49841); enzyme activity, inhibitor, ADP detection; 100 µM).
`CC(C)C[C@H](CC(=O)NO)C(=O)N[C@H](C(=O)N[C@@H](C)C(=O)NCCN)C(C)(C)C` has an inhibition of 73% (ADAM17; enzyme activity, inhibitor; 10 µM).
For `c1ccc(C(NCCNC(c2ccccc2)c2ccccc2)c2ccccc2)cc1`, the inhibition was -14% (Gamma-aminobutyric acid type B receptor subunit 1 (GABBR1, Homo sapiens, UniProt Q9UBS5); cell-free assay; 10 µM).
For `C#Cc1n[nH]c2c(-c3cn([C@@H](C)c4ccccc4)c(=O)[nH]c3=O)cc(F)cc12`, the inhibition was 11.6% (MAPKAPK2; enzyme activity, inhibitor; 0.1 µM).
The inhibition of `C[C@H](C(=O)N[C@H]1COc2ccccc2[C@@H]1S(C)(=O)=O)c1ccc(F)cc1` is reported as 26% (Vasopressin V1b receptor (AVPR1B, Homo sapiens, UniProt P47901); cell-free assay; 10 µM).
With `CCOC(=O)c1ccc(OC(=O)CCCCCNC(=N)N)cc1` the inhibition was 7% (ADAM17; enzyme activity, inhibitor; 10 µM).
